High-throughput results from PubChem BioAssay.
iPSC survival up: enhancers of human iPSC single-cell survival; hit rate 0.044% among 360,000; AID 602274; hiPSC single-cell survival, ATPlite luminescence; 100% = ROCK inhibitor wells, 0% = DMSO; survival enhancement, % at 20 µM; in the data active means survival enhancement above about 18%;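 further: cells exposed to compounds for 16 hours before the ATP read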
Cardio protect: modulators protecting cardiomyocytes from myocardial damage | AID 588492 | hit rate 0.63% among 360,000 | protection from H2O2 cell death, % at 20 µM | H9c2 cardiomyocytes, H2O2 injury protection, ATPLite, 2 h;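 active means compounds giving at least 50% protection of heart cells from peroxide-induced death in the single-dose screen, raw or plate-pattern-corrected value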
CHOP inh: CHOP inhibition in unfolded protein response; CHO-K1 CHOP-promoter luciferase, tunicamycin-induced, 15-18 h; inhibition, % at 10 µM; hit rate 3.8% among 220,000;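 active means compounds that reduced the stress-induced luciferase reporter signal by more than about 70% of percent inhibition, limit read from the data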
UPR CHOP act: apoptotic UPR (CHOP) activation. CHO-CHOP luciferase reporter, luminescence; percent of tunicamycin response over DMSO baseline. activation, % at 10 µM. hit rate 0.34% among 330,000. AID 449763;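 active means at 10 µM dose, activation of 40% or more, normalized to positive control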
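Assay system: CHO cells with stable CHOP pathway luciferase reporter; Buffer or medium: F12 plus 10% serum; Times: 16-18 h cell attachment, then 6 h compound exposure, 37 °C; Signal: luciferase luminescence; Read-out basis: percent activation relative to tunicamycin control; Control set: tunicamycin high control, DMSO low control.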
UPR XBP1 act: activators of adaptive arm of unfolded protein response (XBP1); CHO-XBP1 luciferase reporter, IRE1-XBP1 UPR activation, luminescence; percent of tunicamycin response, DMSO as zero; activation, % at 20 µM; hit rate 0.33% among 330,000; AID 463104;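 active means versus positive control, 20 µM dose yields 30% or more activation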
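Material: CHO-XBP1 cells stably carrying IRE1-XBP1-driven luciferase reporter | Medium: F12 with 10% serum | Compound dosing: 20 µM single concentration, DMSO 1% | Incubation: Overnight seeding at 37 °C, 6 h compound treatment at 37 °C | Detection: Steady-Glo luminescence read | Read-out basis: % activation of reporter signal versus tunicamycin and DMSO controls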
Large screens that a line does not name were inactive. This is one part of a sample in which hits are shown more often than they occur.

Fc1ccc(-n2c(Cc3ccccc3)nnc2SCc2nc(-c3cccs3)no2)cc1	CHOP inh 75.2
CCOC(=O)[C@]12CCC=C1N(Cc1ccc3c(c1)OCO3)C(=O)[C@H](CC(=O)N1CCSCC1)C2	none (no result: Cardio protect, CHOP inh, UPR CHOP act, UPR XBP1 act)
CC1(C)CC(=O)C(C=Nc2ccc3[nH]ncc3c2)=C(O)C1	none
COc1ccc(N(CC(=O)NCc2cccs2)S(=O)(=O)c2ccc(F)cc2)cc1	none (no result: CHOP inh)
CC(=O)NC(c1ccc(F)c(F)c1)c1nc(-c2cccs2)cs1 (stereo not given)	none (no result: CHOP inh, UPR CHOP act, UPR XBP1 act)
CCN(CC)CCNC(=O)CCc1n[nH]c(=O)c2ccccc12	Cardio protect 81.3
Cc1ccc2cc(CN(CCCN(C)C)C(=S)NCc3ccccc3)c(=O)[nH]c2c1C	none
CCOC(=O)c1c(C)nc2sc3c(c2c1-c1ccc(OC)cc1)NC(c1ccccc1)NC3=O (stereo not given)	iPSC survival up 25.8
CC(C)(C)n1nnnc1C(c1cccc(C#N)c1)N1CCC(Cc2ccccc2)CC1 (stereo not given)	CHOP inh 80.3
C/C(=N\O)C(=O)OC1CC(C)CCC1C(C)C (stereo not given)	CHOP inh 88.1
CC(C)(C)n1nc(-c2ccc(Cl)cc2)c2c(N)ncnc21	CHOP inh 84
CCC1CCCCN1S(=O)(=O)c1ccc(C(=O)Nc2nnc(C3CC3)o2)cc1 (stereo not given)	none (no result: CHOP inh)
Cc1ccccc1NCC(=O)c1ccc(Br)cc1	CHOP inh 70.3
FC(F)(F)c1cc(-c2ccccc2)nc(N2CCCCCC2)n1	none
CCOC(=O)c1c(C)nc2c(c1-c1ccc(OC)c(OC)c1)C(=O)c1ccccc1-2	CHOP inh 85
COc1ccc(C(=O)/C=C/C(=O)N(CC(=O)NC2CCCCC2)Cc2ccccc2)c(O)c1	CHOP inh 107.6 (no result: UPR CHOP act, UPR XBP1 act)
OC(CN1CCN(c2ccccn2)CC1)Cn1c2ccccc2c2ccccc21 (stereo not given)	CHOP inh 72.1
Cc1nc(SCC(=O)N2CCN(c3ccccc3)CC2)c2oc3ccccc3c2n1	Cardio protect 74.5
CC(=O)Nc1ccc(N=Cc2c(O)c3ccccc3oc2=O)cc1	none (no result: CHOP inh)
CC1CC(C)CN(CC(C)(C)NS(=O)(=O)c2ccc(Cl)cc2)C1 (stereo not given)	CHOP inh 93.8
COC(=O)c1c(NC(=O)Cn2cnc([N+](=O)[O-])n2)sc2c1CCC(C)C2 (stereo not given)	CHOP inh 75
CC1(C(=O)NS(=O)(=O)c2ccc(C#N)cc2)CCN1C(=O)c1cccc2ccccc12 (stereo not given)	none (no result: CHOP inh, UPR CHOP act, UPR XBP1 act)
COc1ccc(Cn2c(CCC(=O)Nc3ccc(C)c(C)c3)nc3cccnc32)cc1	CHOP inh 85.9
CCOC(=O)c1c(NC(=O)COC(=O)c2ccc(O)cc2)sc(C(=O)N(C)C)c1C	Cardio protect 63.4
O=C(O)CC1CC(O)CCC1=O (stereo not given)	none (no result: CHOP inh, UPR CHOP act, UPR XBP1 act)
COc1ccc(NC(=O)NC23CC4(C)CC(C)(CC(C)(C4)C2)C3)cc1	CHOP inh 70.3
CN1CCN(C(c2ccccn2)c2cc(Cl)c3cccnc3c2O)CC1 (stereo not given)	none
COc1ccc(C)cc1NC(=O)NC1CC(=O)N(c2ccc3c(c2)OCCO3)C1 (stereo not given)	none (no result: CHOP inh, UPR CHOP act, UPR XBP1 act)
Cc1cccc(N=Cc2[nH]c3ccc(Br)c(Cl)c3c2O)c1	CHOP inh 89.6 (no result: UPR CHOP act, UPR XBP1 act)
COCCn1c(=NC(=O)c2ccc(S(=O)(=O)N3CCCc4ccccc43)cc2)sc2cc(S(C)(=O)=O)ccc21	none
CC[C@H](C)C(C(=O)N1CCN(C(=O)OC(C)(C)C)CC1)n1cc(C(Cc2ccc(O)cc2)NC(=O)OC(C)(C)C)nn1 (stereo not given in full)	Cardio protect 50.6
COc1cc(CN2C[C@@H](CO)O[C@@H](n3cnc4c(NCc5ccc(F)cc5)ncnc43)C2)cc(OC)c1OC	none (no result: CHOP inh, UPR CHOP act, UPR XBP1 act)
O=C(/C=C/c1ccccc1)NCCSc1ccc(Cl)cc1	CHOP inh 77.4
O=C1[C@@H]2Cc3c([nH]c4ccccc34)[C@@H](c3ccccc3)N2C(=O)[C@@H]2Cc3c([nH]c4ccccc34)[C@@H](c3ccccc3)N12	CHOP inh 106.1 (no result: iPSC survival up, Cardio protect, UPR CHOP act, UPR XBP1 act)
O=C(Nc1ccc2oc(-c3cccnc3)nc2c1)c1ccc(Br)o1	CHOP inh 77
COc1ccc(C(=O)/C=C/C(=O)N(CC(=O)NC2CCCCC2)CC2CCCO2)c(O)c1 (stereo not given)	CHOP inh 107.9
COc1cccc(S(=O)(=O)N(C)C[C@H]2OCc3cnnn3CCCC(=O)N([C@@H](C)CO)C[C@@H]2C)c1	none (no result: CHOP inh, UPR CHOP act, UPR XBP1 act)
O=C(C=Cc1ccccc1)Nc1ccccc1	none (no result: Cardio protect, CHOP inh, UPR CHOP act, UPR XBP1 act)
COc1cccc(-c2nnc(NC(=O)c3ccc(Cl)s3)o2)c1	Cardio protect 58.2
COc1cccc(CNC(=O)[C@@H]2CCCN2C(=O)[C@@H]2CCCN2C(=O)OC(C)(C)C)c1	none (no result: Cardio protect, CHOP inh, UPR CHOP act, UPR XBP1 act)
Cc1ccc(NC(=O)C2(C)CCCN2C)cc1C (stereo not given)	none (no result: CHOP inh, UPR CHOP act, UPR XBP1 act)
S=C(Nc1ccc(Cl)cc1)NC1CCCCC1	none
CCCC(C)C(=O)Nc1nc(C)c(-c2csc(Nc3ccc(Cl)cc3)n2)s1 (stereo not given)	CHOP inh 73
CC(C(=O)NC1=NCCS1)N1C(=O)C2CC=CCC2C1=O (stereo not given)	CHOP inh 82.6
Cc1ccc(S(=O)(=O)N2CCCCC2)cc1NC(=O)CN1C(=O)CN(C)C1=O	CHOP inh 86.2
CC(C)OC(=O)CSc1nnc(-c2ccc(Cl)cc2Cl)o1	none
CCOC(=O)c1sc(Nc2ccc(C)cc2C)nc1C	CHOP inh 92.9
O=C(NCc1cccnc1)/C(=C\c1ccc(-c2ccc(Cl)c(Cl)c2)o1)S(=O)(=O)c1ccccc1	CHOP inh 110.5 (no result: UPR CHOP act, UPR XBP1 act)
O=C(/C=C/c1ccccc1)C1C(=O)c2ccccc2C1=O	none
Brc1ccc(C2Nc3cccc4cccc(c34)N2)cc1	none (no result: CHOP inh, UPR CHOP act, UPR XBP1 act)
Cc1ccnc(NS(=O)(=O)c2ccc(NC(=O)C3CCCCC3)cc2)n1	none
Cc1ccc(/C=C/c2ccc(=O)n(Cc3ccc(F)cc3)n2)cc1	CHOP inh 79
O=C(CSc1cccc(C(F)(F)F)c1)NC(=O)c1ccccc1	none
CC(OC(=O)Cc1n[nH]c(=O)c2ccccc12)C(=O)Nc1ccc(F)cc1Cl (stereo not given)	Cardio protect 68.8 (no result: CHOP inh)
Cc1cc(C)c2ccc(NN)nc2c1O	Cardio protect 79.0
O=C(Cc1n[nH]c(=O)c2ccccc12)OCC(=O)c1ccc2c(c1)OCCO2	Cardio protect 66.3 (no result: CHOP inh)
O=c1c2ccccc2[nH]c(=S)n1C1CCCCC1	none
COc1cc(/C=N/O)c(Br)cc1OCC(=O)Nc1ccccc1C	none
COC(=O)C1=C(C)N(C)C(=O)NC1c1cccc2ccccc12 (stereo not given)	none (no result: CHOP inh)
Cc1cc(C)nc(NS(=O)(=O)c2ccc(NC(=S)NC(=O)C3CCCC3)cc2)n1	CHOP inh 71.9
COc1cc(NC(=O)C2(C)CCCN2C)cc(OC)c1OC (stereo not given)	none (no result: CHOP inh, UPR CHOP act, UPR XBP1 act)
O=C(COC(=O)c1cccc(S(=O)(=O)N2CCCC2)c1)Nc1ccc(Cl)cc1	none (no result: CHOP inh, UPR CHOP act, UPR XBP1 act)
CC1CC2(CCCCC2)N2C(=O)C(=O)c3cccc1c32 (stereo not given)	CHOP inh 75.4
O=C(CSc1nc2sccc2c(=O)[nH]1)N1CCN(c2ccccc2)CC1	none (no result: CHOP inh)
